Source: ChEMBL document CHEMBL4316593 (Eur J Med Chem, 2019)
The source made the active and inactive calls. The rule behind the calls is not given here.

Legend:
U-87 MG [1] = test: Cytotoxicity against human U87 cells assessed as reduction in cell proliferation measured after 48 hrs by trypan blue dye-based cell counting analysis
U-87 MG [2] = test: Cell cycle arrest in human U87 cells assessed as change in SFN gene expression at cytotoxic IC50 measured after 48 hrs […] relative to control; assay type: functional, U-87MG ATCC
Method in brief: (§1)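 U87 expression profiling. Cells incubated 48hrs at 37°C, 5% CO₂ with the IC₅₀ concentration, alongside a cisplatin and an untreated control, in triplicate. RNA was isolated by one common protocol and profiled. DEGs were called with DESeq2 (q < 0.05, fold change > 1.5) and expressed as fold change versus untreated.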

U-87 MG [3] = test: Induction of DNA damage in human U87 cells assessed as change in RPS27L gene expression at cytotoxic IC50 measured after 48 hrs […] relative to control; assay type: functional, U-87MG ATCC; method in brief: as §1
U-87 MG [4] = test: Induction of DNA damage in human U87 cells assessed as change in BTG2 gene expression at cytotoxic IC50 measured after 48 hrs […] relative to control; assay type: functional, U-87MG ATCC; method in brief: as §1
U-87 MG [5] = test: Induction of DNA damage in human U87 cells assessed as change in E2F7 gene expression at cytotoxic IC50 measured after 48 hrs […] relative to control; assay type: functional, U-87MG ATCC; method in brief: as §1
U-87 MG [6] = test: Induction of DNA damage in human U87 cells assessed as change in CDK1 gene expression at cytotoxic IC50 measured after 48 hrs […] relative to control; assay type: functional, U-87MG ATCC; method in brief: as §1
U-87 MG [7] = test: Induction of DNA damage in human U87 cells assessed as change in MDM2 gene expression at cytotoxic IC50 measured after 48 hrs […] relative to control; assay type: functional, U-87MG ATCC; method in brief: as §1
U-87 MG [8] = test: Induction of DNA damage in human U87 cells assessed as change in PEA15 gene expression at cytotoxic IC50 measured after 48 hrs […] relative to control; assay type: functional, U-87MG ATCC; method in brief: as §1
U-87 MG [9] = test: Induction of DNA damage in human U87 cells assessed as change in BRIP1 gene expression at cytotoxic IC50 measured after 48 hrs […] relative to control; assay type: functional, U-87MG ATCC; method in brief: as §1
U-87 MG [10] = test: Induction of apoptosis in human U87 cells assessed as apoptotic cells at cytotoxic IC50 measured after 48 hrs by Annexin V-FITC/propidium iodide staining based flow cytometry (reference value: 22.4%); assay type: functional, U-87MG ATCC
U-87 MG [11] = test: Induction of apoptosis in human U87 cells assessed as change in FOS gene expression at cytotoxic IC50 measured after 48 hrs […] relative to control; assay type: functional, U-87MG ATCC
Method in brief: (§2)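 U87 cells grown in MEM with 10% FBS at 37°C, 5% CO2. Cells exposed to IC50 of test compound for 48 hrs, alongside untreated and cisplatin controls, each condition in triplicate. RNA isolated and profiled; differential expression called with DESeq2 (q-value < 0.05, fold change > 1.5), fold change versus untreated.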

U-87 MG [12] = test: Induction of apoptosis in human U87 cells assessed as change in ACTB gene expression at cytotoxic IC50 measured after 48 hrs […] relative to control; assay type: functional, U-87MG ATCC; method in brief: as §2
U-87 MG [13] = test: Induction of oxidative stress in human U87 cells assessed as increase in redox level at cytotoxic IC50 measured after 5 hrs by H2DCFDA dye based fluorescence assay relative to control; assay type: functional, U-87MG ATCC
Method in brief: (§3)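 Cells grown overnight, exposed to IC50 for 5 hrs at 37°C with negative, positive (H2O2) and blank controls, plus solvent baseline. Pelleted, loaded with 2 µM H2DCFDA for 30 min at 37°C, washed, resuspended in warm medium, 20 min at room temperature. Fluorescence read at ex 485/em 535 nm.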

LN-229 = test: Induction of oxidative stress in human LN229 cells assessed as increase in redox level at cytotoxic IC50 measured after 5 hrs by H2DCFDA dye based fluorescence assay relative to control; assay type: functional, cell-based; method in brief: as §3
[14] = Inhibition of RTK/PI3K/AKT/mTOR signaling in human U87 cells assessed as down regulation of TEX14 gene expression at cytotoxic IC50 measured after 48 hrs relative to control; assay type: cell-based; settings: U-87MG ATCC
Method in brief: (§4)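 Cells were exposed for 48hrs at 37°C in humidified 5% CO₂ to the compound at its previously determined IC₅₀, with Cisplatin at its IC₅₀ and an untreated negative control alongside. Each condition was run in triplicate. RNA was isolated from all samples by the same protocol. Genes were called differentially expressed by DESeq2 at q-value < 0.05 and fold change > 1.5.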

[15] = Inhibition of RTK/PI3K/AKT/mTOR signaling in human U87 cells assessed as down regulation of COX17 gene expression at cytotoxic IC50 measured after 48 hrs relative to control; assay type: cell-based; settings: U-87MG ATCC; method in brief: as §2
[16] = Inhibition of RTK/PI3K/AKT/mTOR signaling in human U87 cells assessed as down regulation of ZYG11B gene expression at cytotoxic IC50 measured after 48 hrs relative to control; assay type: cell-based; settings: U-87MG ATCC; method in brief: as §4
[17] = Inhibition of RTK/PI3K/AKT/mTOR signaling in human U87 cells assessed as down regulation of SORT1 gene expression at cytotoxic IC50 measured after 48 hrs relative to control; assay type: cell-based; settings: U-87MG ATCC; method in brief: as §4
[18] = Inhibition of RTK/PI3K/AKT/mTOR signaling in human U87 cells assessed as down regulation of SAFB2 gene expression at cytotoxic IC50 measured after 48 hrs relative to control; assay type: cell-based; settings: U-87MG ATCC; method in brief: as §4
[19] = Inhibition of RTK/PI3K/AKT/mTOR signaling in human U87 cells assessed as down regulation of ERCC3 gene expression at cytotoxic IC50 measured after 48 hrs relative to control; assay type: cell-based; settings: U-87MG ATCC; method in brief: as §2
[20] = Inhibition of RTK/PI3K/AKT/mTOR signaling in human U87 cells assessed as up regulation of INHBE gene expression at cytotoxic IC50 measured after 48 hrs relative to control; assay type: cell-based; settings: U-87MG ATCC; method in brief: as §4
[21] = Inhibition of RTK/PI3K/AKT/mTOR signaling in human U87 cells assessed as up regulation of tribbles pseudokinase 2 gene expression at cytotoxic IC50 measured after 48 hrs relative to control; assay type: cell-based; settings: U-87MG ATCC
[22] = Inhibition of RTK/PI3K/AKT/mTOR signaling in human U87 cells assessed as up regulation of ETS variant 1 gene expression at cytotoxic IC50 measured after 48 hrs relative to control; assay type: cell-based; settings: U-87MG ATCC; method in brief: as §4
[23] = Inhibition of RTK/PI3K/AKT/mTOR signaling in human U87 cells assessed as up regulation of MORC family CW-type zinc finger 2 gene expression at cytotoxic IC50 measured after 48 hrs relative to control; assay type: cell-based; settings: U-87MG ATCC; method in brief: as §4
[24] = Inhibition of RTK/PI3K/AKT/mTOR signaling in human U87 cells assessed as up regulation of Rab acceptor 1 gene expression at cytotoxic IC50 measured after 48 hrs relative to control; assay type: cell-based; settings: U-87MG ATCC
Method in brief: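 U87 cells were exposed for 48 hrs at 37°C under 5% CO₂, with cisplatin and untreated controls, all in triplicate. RNA was isolated by the same protocol for every sample and expression profiled from mapped reads. Differential expression against untreated cells was called in DESeq2 (q-value < 0.05, fold change > 1.5).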

[25] = Inhibition of RTK/PI3K/AKT/mTOR signaling in human U87 cells assessed as up regulation of fibroblast growth factor 19 gene expression at cytotoxic IC50 measured after 48 hrs relative to control; assay type: cell-based
[26] = Inhibition of RTK/PI3K/AKT/mTOR signaling in human U87 cells assessed as up regulation of phosphofructokinase, platelet gene expression at cytotoxic IC50 measured after 48 hrs relative to control; assay type: cell-based

CC(=O)C(=NNc1ccccc1C#N)C(C)=O
IC50 (U-87 MG [1]): 107 µM | fold change (FC) (U-87 MG [2]): 1.949 | fold change (FC) (U-87 MG [3]): 2.121 | fold change (FC) (U-87 MG [4]): 2.177 | fold change (FC) (U-87 MG [5]): 2.057 | fold change (FC) (U-87 MG [6]): 1.569 | fold change (FC) (U-87 MG [7]): 1.471 | fold change (FC) (U-87 MG [8]): -1.195 | fold change (FC) (U-87 MG [9]): 2.317 | Activity (U-87 MG [10]): 68.7% | log2FC (U-87 MG [11]): -3.569 | log2FC (U-87 MG [12]): -1.876 | Activity (U-87 MG [13]): 9.5% | Activity (LN-229): inactive | log2FC [14]: -3.88 | log2FC [15]: -1.13 | log2FC [16]: -0.823 | log2FC [17]: -0.801 | log2FC [18]: -0.69 | log2FC [19]: -0.491 | log2FC [20]: 2.96 | log2FC [21]: 1.41 | log2FC [22]: 1.09 | log2FC [23]: 0.946 | log2FC [24]: 0.839 | log2FC [25]: 0.722 | log2FC [26]: 0.662
